Results from ChEMBL document CHEMBL1144494, “Synthesis of diverse analogues of Oenostacin and their antibacterial activities” (Bioorg Med Chem, 2007).

Legend:
[1] = tested on: Staphylococcus aureus; experiment: Antibacterial activity against Staphylococcus aureus; assay type: functional, organism-based
Procedure, shortened: (§1)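 Twofold serial broth dilution in nutrient broth across eight tubes, with broth alone as control. Each tube received 10 µl of diluted log-phase culture at a titre of 10^4 cfu/ml. Incubation at 37 °C, with growth read by turbidity. EC50 values are means of three experiments run in triplicate.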

[2] = tested on: Staphylococcus epidermidis; experiment: Antibacterial activity against Staphylococcus epidermidis; assay type: functional, organism-based; procedure, shortened: as §1

Row | Compound | EC50 [1] [nM] | EC50 [2] [nM]
1 | CC(=O)c1cc(O)c(O)c(O)c1 | 2960 | 1480
2 | O=Cc1c(O)cc(O)cc1C(=O)O | > 5000 | 1370
3 | Cc1cc(O)c(C=O)c(O)c1 | 1640 | 1640
4 | COc1cc(O)cc(C(=O)O)c1C=O | > 5000 | 2550
5 | O=C(O)CCCC(=O)c1ccc(O)c(O)c1O | 2080 | 1040
6 | COC(=O)c1cc(O)cc(OC)c1C=O | 4760 | 2380
7 | Cc1cc(O)cc(O)c1 [ORCINOL] | 4030 | 4030
8 | O=C(O)/C=C/c1ccc(O)c(O)c1 [CAFFEIC ACID] | 2780 | 2780

Molecules with a lower EC50 [1], results first:

Row | EC50 [1] [nM] | EC50 [2] [nM] | Compound
9 | 1260 | 630 | O=C(O)/C=C/c1cc(O)c(O)c(O)c1
10 | 490 | 990 | Oc1cccc(O)c1O [PYROGALLOL]
11 | 670 | 670 | O=C(O)c1cc(O)cc(O)c1CO
12 | 120 | 120 | COC(=O)CC/C=C/c1c(O)cc(C(=O)O)cc1O [OENOSTACIN]
